Assay results as given in ChEMBL document CHEMBL5674890, “Selective inhibition of CBP/p300 HAT by A-485 results in suppression of lipogenesis and hepatic gluconeogenesis” (Cell Death Dis, 2020).

Experiments:
Assay type in all cases: organism-based
Details in all cases: in vivo, 168 h, time 1 weeks
[1] = Toxicity in C57BL/6 mouse supplemented with normal chow diet assessed as effect on body weight at 20 mg/kg/day, ip administered for 1 week
How it was run: (§1)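 Male C57BL/6 mice, 8 weeks old, on normal chow, 12 h light/dark, barrier housing. Dosed intraperitoneally 20 mg·kg−1·day−1 for 7 days alongside vehicle-injected controls. Body weight followed over treatment; food intake, VO2, VCO2, respiratory exchange ratio, and plasma total cholesterol and triglyceride recorded. Mean ± SEM, n = 5–9; t test, P < 0.05.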

[2] = Toxicity in C57BL/6 mouse supplemented with normal chow diet assessed as effect on respiratory exchange ratios at 20 mg/kg/day, ip administered for 1 week; how it was run: as §1
[3] = Toxicity in C57BL/6 mouse supplemented with normal chow diet assessed as effect on plasma total cholesterol content at 20 mg/kg/day, ip administered for 1 week; how it was run: as §1
[4] = Toxicity in C57BL/6 mouse supplemented with normal chow diet assessed as effect on triglyceride levels at 20 mg/kg/day, ip administered for 1 week; how it was run: as §1
[5] = Toxicity in C57BL/6 mouse supplemented with normal chow diet assessed as effect on food intake at 20 mg/kg/day, ip administered for 1 week; how it was run: as §1
[6] = Toxicity in C57BL/6 mouse supplemented with normal chow diet assessed as effect on carbon dioxide production at 20 mg/kg/day, ip administered for 1 week; how it was run: as §1
[7] = Toxicity in C57BL/6 mouse supplemented with normal chow diet assessed as effect on oxygen consumption at 20 mg/kg/day, ip administered for 1 week; how it was run: as §1

Measured: Activity

CNC(=O)Nc1ccc2c(c1)CC[C@@]21OC(=O)N(CC(=O)N(Cc2ccc(F)cc2)[C@@H](C)C(F)(F)F)C1=O
Non-Toxic: [1] | [2] | [3] | [4] | [5] | [6] | [7]
